Results collected from several papers.
Lines come from different studies, so protocols differ.
Tmem97: Sigma intracellular receptor 2 (Tmem97, Rattus norvegicus, UniProt Q5U3Y7)
DHFR: Dihydrofolate reductase (DHFR, Homo sapiens, UniProt P00374)

`Cc1cc([C@@H](C)Nc2ccccc2C(=O)O)c2nc(N3CCC(F)(F)CC3)c(C#N)c(=O)n2c1` gave a remaining binding of 100% (Serine/threonine-protein kinase PLK1 (PLK1, Homo sapiens, UniProt P53350); binding, competition with immobilised ligand; 1 µM).
`C[C@H]1C(=O)/C(=C/c2ccccc2)[C@H]2C[C@@H]1N(Cc1ccccc1)C[C@@]2(C)O` gave an inhibition of 0% (Tmem97; ligand displacement, radioligand; 1 µM).
With `COc1cc(-c2cncc3c2CN(C)Cc2cc(N4CCNCC4)ccc2-3)cc(OC)c1OC` the remaining activity was 102% (Serine/threonine-protein kinase MRCK gamma (CDC42BPG, Homo sapiens, UniProt Q6DT37); enzyme activity, inhibitor; 1 µM).
`COc1ccc(CN2C[C@](C)(O)[C@@H]3C[C@H]2[C@@H](C)c2nc4ccccc4c(-c4ccccc4)c23)cc1` has an inhibition of 0% (Tmem97; ligand displacement, radioligand; 1 µM).
`S=C(NN=Cc1ccc(N2CCCCC2)cc1)Nc1cccc(Br)c1` gave an inhibition of 83.7% (DHFR; enzyme activity, inhibitor; 500 µM).
`CC(C)OC(=O)CNc1cccc(CN(Cc2ccc(-n3cccn3)cc2)S(=O)(=O)c2cccnc2)n1` gave an inhibition of at least 50% (Rho-associated protein kinase 2 (ROCK2, Homo sapiens, UniProt O75116); enzyme activity, inhibitor; 10 µM).
The inhibition of `Cc1ccc(NC(=S)NN=Cc2ccc(N3CCCCC3)cc2)cc1` is reported as 84.4% (DHFR; enzyme activity, inhibitor; 500 µM).
With `C=CC(=O)N1CCC(COCC(=O)N2CCN(c3nc(-c4cnc(N)nc4C(F)F)nc(N4CCOC[C@@H]4C)n3)CC2)CC1` the remaining binding was 90% (BMP-2-inducible protein kinase (BMP2K, Homo sapiens, UniProt Q9NSY1); binding, competition with immobilised ligand; 1 µM).
For `S=C(NCc1ccccc1)NN=Cc1ccc(N2CCCCC2)cc1`, the inhibition was 82.8% (DHFR; enzyme activity, inhibitor; 500 µM).
`COc1cc([C@@H]2c3cc4c(cc3[C@@H](O[C@@H]3O[C@@H]5CO[C@@H](C)O[C@H]5[C@H](O)[C@H]3O)[C@H]3COC(=O)[C@H]23)OCO4)cc(OC)c1O` has an inhibition of 89.5% (DNA topoisomerase 2-alpha (TOP2A, Homo sapiens, UniProt P11388); enzyme activity, inhibitor; 7.8 µM).
With `S=C(NN=Cc1ccc(N2CCCCC2)cc1)Nc1ccccc1` the inhibition was 90.1% (DHFR; enzyme activity, inhibitor; 500 µM).
`CNc1ncc2c(/C=C/C(=O)N3CCC(OC)CC3)nn(Cc3cccc(C(F)(F)F)c3)c2n1` has a remaining activity of 112% (Mitogen-activated protein kinase kinase kinase 8 (MAP3K8, Homo sapiens, UniProt P41279); enzyme activity, inhibitor, radiometric; 1 µM).
